According to ChEMBL document CHEMBL1126298, “New triazine derivatives as potent modulators of multidrug resistance” (1992):

Key:
[1] = tested on: DC3F/AD; assay: Increase in adriamycin uptake in modulator-treated cells relative to untreated cells at a concentration of 10 uM; format: functional, Cricetulus griseus
Method in brief: (§1)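 DC-3F/AD or KB-A1 cells (5 × 10⁶/mL) were incubated at 37 °C for 5 h with 50 μM adriamycin plus modulator (2.5–10 μM range). ADR fluorescence of 10 000 cells was read by flow cytometry at 4 °C with 488 nm argon-laser excitation. The value is the increase in mean fluorescence of treated cells over untreated cells.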

[2] = tested on: DC3F/AD; assay: Increase in adriamycin uptake in modulator-treated cells relative to untreated cells at a concentration of 5 uM; format: functional, Cricetulus griseus; method in brief: as §1
[3] = tested on: DC3F/AD; assay: Percent of cell viability remaining after incubating the cells with the modulator alone a concentration of 5 uM; format: functional, Cricetulus griseus
Method in brief: (§2)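 Cells were grown with modulator alone for 4 days under the same conditions as the chemosensitivity assay, and read by MTT. Viability = (absorbance with modulator/absorbance of control cells) × 100. "tox" marks viability below 25%.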

[4] = tested on: KB; assay: Percent of cell viability remaining after incubating the cells with the modulator alone; format: functional, Homo sapiens; parameters: concentration or dose not given beside the values; method in brief: as §2
[5] = tested on: KB; assay: Increase in adriamycin uptake in modulator-treated cells relative to untreated KB-A1 cells at a concentration of 5 uM; format: functional, Homo sapiens; method in brief: as §1
[6] = tested on: KB; assay: In vitro activity in KB-A1 cell line activity expressed as fold reversion (Ratio of IC50(adriamycin alone) / IC50(adriamycin + modulator) at a concentration of 5 uM; format: functional, Homo sapiens
Method in brief: (§3)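 Human epidermoid KB-A1 cells (Pgp-overexpressing) were grown in RPMI 1640 with 10% FCS and 10 mM HEPES (pH 7.4). They were exposed for 4 days to adriamycin (nine graded concentrations, in triplicate) with or without 5 μM modulator. IC50 was read by the MTT assay. Fold reversion = IC50(ADR alone)/IC50(ADR + modulator).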

[7] = tested on: P388; assay: Antitumor activity of vincristine against P388 leukemia cell line in mice at a dose of 100 mg/kg.; format: functional, Mus musculus
[8] = tested on: P388; assay: Antitumor activity of vincristine against P388 leukemia cell line in mice at a dose of 50 mg/kg.; format: functional, Mus musculus
[9] = tested on: DC3F/AD; assay: Percent of cell viability remaining after incubating with a 10 uM concentration; format: functional, Cricetulus griseus; method in brief: as §2
[10] = tested on: DC3F/AD; assay: In vitro activity in DC-3F/AD cell line(Ratio of IC50(actinomycin D alone) / IC50(actinomycin D + modulator) at a concentration of 5 uM
[11] = tested on: DC3F/AD; assay: In vitro activity in DC-3F/AD cell line Ratio of IC50(actinomycin D alone) / IC50(actinomycin D + modulator) at a concentration of 10 uM
[12] = tested on: KB; assay: Compound was evaluated for the in vitro activity in KB-A1 cell line)Activity expressed as fold reversion (Ratio of IC50(adriamycin alone) / IC50(adriamycin + modulator) at a concentration of 5 uM; format: functional, Homo sapiens; method in brief: as §3
[13] = tested on: KB; assay: Compound was evaluated for the in vitro activity in KB-A1 cell line. Activity expressed as fold reversion (Ratio of IC50(adriamycin alone) / IC50(adriamycin + modulator) at a concentration of 5 uM; format: functional, Homo sapiens; method in brief: as §3

## C=CCNc1nc(NCC=C)nc(N2CCC(NCC3c4ccccc4CCc4ccccc43)CC2)n1
[1]
  Increase: 38.3
[2]
  Increase: 33
[3]
  Viability: 98%
[4]
  Viability: 68%
[5]
  Increase: 53.6
[6]
  Fold reversion: 252
[7]
  T/C: 167%
[8]
  T/C: 161%
[9]
  Viability: 54%
[10]
  Fold reversion: 3144
[11]
  Fold reversion: 6021

## C=CCNc1nc(NCC=C)nc(N2CCC(NC3c4ccccc4CCc4ccccc43)CC2)n1
[1]
  Increase: 39.7
[2]
  Increase: 34.3
[3]
  Viability: 99%
[4]
  Viability: 74%
[5]
  Increase: 34.2
[6]
  Fold reversion: 91
[9]
  Viability: 91%
[10]
  Fold reversion: 755
[11]
  Fold reversion: 1626

## C=CCNc1nc(NCC=C)nc(N2CCC(NCC(c3ccccc3)S(=O)(=O)c3ccccc3)CC2)n1 (centres undefined)
[1]
  Increase: 29
[2]
  Increase: 21.2
[3]
  Viability: 107%
[4]
  Viability: 115%
[5]
  Increase: 41.9
[12]
  Fold reversion: 277
[9]
  Viability: 92%
[10]
  Fold reversion: 139
[11]
  Fold reversion: 817

## C=CCNc1nc(NCC)nc(N2CCC(NCC3c4ccccc4CCc4ccccc43)CC2)n1
[1]
  Increase: 24.9
[2]
  Increase: 23.1
[3]
  Viability: 114%
[4]
  Viability: 58%
[5]
  Increase: 45.9
[6]
  Fold reversion: 201
[7]
  T/C: 174%
[8]
  T/C: 190%
[9]
  Viability: 64%
[10]
  Fold reversion: 2499
[11]
  Fold reversion: 10684

## C=CCNc1nc(Cl)nc(N2CCC(NCC3c4ccccc4CCc4ccccc43)CC2)n1
[1]
  Increase: 27.5
[2]
  Increase: 21.6
[3]
  Viability: 96%
[4]
  Viability: 63%
[5]
  Increase: 33.8
[12]
  Fold reversion: 236
[9]
  Viability: 96%
[10]
  Fold reversion: 850
[11]
  Fold reversion: 2205

## C=CCNc1nc(OC)nc(N2CCC(NCC3c4ccccc4CCc4ccccc43)CC2)n1
[1]
  Increase: 28.5
[2]
  Increase: 23.9
[3]
  Viability: 86%
[4]
  Viability: 91%
[5]
  Increase: 40.7
[6]
  Fold reversion: 138
[9]
  Viability: 79%
[10]
  Fold reversion: 1092
[11]
  Fold reversion: 1078

## C=CCNc1nc(NCC=C)nc(N2CCC(CNC3c4ccccc4CCc4ccccc43)CC2)n1
[1]
  Increase: 20.5
[2]
  Increase: 14
[3]
  Viability: 96%
[4]
  Viability: 105%
[5]
  Increase: 29.8
[6]
  Fold reversion: 126
[9]
  Viability: 72%
[10]
  Fold reversion: 173
[11]
  Fold reversion: 544

## C=CCNc1nc(NCC=C)nc(NCCN2CCN(C3c4ccccc4CCc4ccccc43)CC2)n1
[1]
  Increase: 10.5
[2]
  Increase: 10.2
[5]
  Increase: 26.2
[13]
  Fold reversion: <25
[11]
  Fold reversion: <25

## C=CCNc1nc(NCC=C)nc(N2CCC(NCC(c3ccc(F)cc3)C3CCCCC3)CC2)n1 (centres undefined)
[1]
  Increase: 34.6
[2]
  Increase: 30.1
[3]
  Viability: 85%
[4]
  Viability: 71%
[5]
  Increase: 48.1
[6]
  Fold reversion: 142
[10]
  Fold reversion: 1009
[11]
  Fold reversion: <25

## C=CCNc1nc(NCC=C)nc(N2CCC(NCC3c4ccccc4Oc4ccccc43)CC2)n1
[1]
  Increase: 25.7
[2]
  Increase: 19.4
[3]
  Viability: 91%
[4]
  Viability: 106%
[5]
  Increase: 43.9
[6]
  Fold reversion: 140
[9]
  Viability: 85%
[10]
  Fold reversion: 844
[11]
  Fold reversion: 2584

## C=CCN(CC=C)c1nc(N(CC=C)CC=C)nc(N2CCC(NCC(c3ccccc3)c3ccccc3)CC2)n1
[3]
  Viability: 74%
[4]
  Viability: 78%
[12]
  Fold reversion: 1
[9]
  Viability: 65%
[10]
  Fold reversion: 1
[11]
  Fold reversion: 1

## C=CCNc1nc(NCC=C)nc(N2CCC(NCC3c4ccccc4CSc4ccccc43)CC2)n1 (centres undefined)
[1]
  Increase: 32.6
[2]
  Increase: 33.5
[3]
  Viability: 83%
[4]
  Viability: 108%
[5]
  Increase: 57.3
[6]
  Fold reversion: 393
[9]
  Viability: 72%
[10]
  Fold reversion: 867
[11]
  Fold reversion: 6046
